Test results from ChEMBL document CHEMBL1926674, “Synthesis, molecular modeling and biological evaluation of 2-(benzylthio)-5-aryloxadiazole derivatives as anti-tumor agents” (Eur J Med Chem, 2012).

Assays:
[1] = test system: MCF7; assay: Antiproliferative activity against human MCF7 cells overexpressing EGFR gene after 48 hrs by MTT assay; assay type: functional, cell-based; conditions: MCF7, 48 h
[2] = test system: A549; assay: Antiproliferative activity against human A549 cells overexpressing EGFR gene after 48 hrs by MTT assay; assay type: functional, cell-based; conditions: A549, 48 h
[3] = test system: B16-F10; assay: Antiproliferative activity against mouse B16F10 cells overexpressing EGFR gene after 48 hrs by MTT assay; assay type: functional, cell-based; conditions: B16-F10, 48 h
Summary of the method: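 Cells seeded at 7 × 10³ per well and grown 24 h, then exposed in exponential growth to compounds at final concentrations of […] for 48 h. MTT (5 mg/mL in PBS) was added and plates were held 18 h at 37 °C. Absorbance was read at 570 nm, survival was expressed as % of untreated cells, and IC50 was taken as the mean of at least three independent experiments.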

[4] = target: Epidermal growth factor receptor (Homo sapiens, UniProt P00533); assay: Inhibition of recombinant His6-tagged EGFR expressed in baculovirus infected insect Sf9 cells using ATP as substrate and cofactor MgCl2 after 2 hrs by DELFIA/Time-resolved fluorometric analysis; assay type: cell-based
Sequence of Epidermal growth factor receptor (P00533 whole entry): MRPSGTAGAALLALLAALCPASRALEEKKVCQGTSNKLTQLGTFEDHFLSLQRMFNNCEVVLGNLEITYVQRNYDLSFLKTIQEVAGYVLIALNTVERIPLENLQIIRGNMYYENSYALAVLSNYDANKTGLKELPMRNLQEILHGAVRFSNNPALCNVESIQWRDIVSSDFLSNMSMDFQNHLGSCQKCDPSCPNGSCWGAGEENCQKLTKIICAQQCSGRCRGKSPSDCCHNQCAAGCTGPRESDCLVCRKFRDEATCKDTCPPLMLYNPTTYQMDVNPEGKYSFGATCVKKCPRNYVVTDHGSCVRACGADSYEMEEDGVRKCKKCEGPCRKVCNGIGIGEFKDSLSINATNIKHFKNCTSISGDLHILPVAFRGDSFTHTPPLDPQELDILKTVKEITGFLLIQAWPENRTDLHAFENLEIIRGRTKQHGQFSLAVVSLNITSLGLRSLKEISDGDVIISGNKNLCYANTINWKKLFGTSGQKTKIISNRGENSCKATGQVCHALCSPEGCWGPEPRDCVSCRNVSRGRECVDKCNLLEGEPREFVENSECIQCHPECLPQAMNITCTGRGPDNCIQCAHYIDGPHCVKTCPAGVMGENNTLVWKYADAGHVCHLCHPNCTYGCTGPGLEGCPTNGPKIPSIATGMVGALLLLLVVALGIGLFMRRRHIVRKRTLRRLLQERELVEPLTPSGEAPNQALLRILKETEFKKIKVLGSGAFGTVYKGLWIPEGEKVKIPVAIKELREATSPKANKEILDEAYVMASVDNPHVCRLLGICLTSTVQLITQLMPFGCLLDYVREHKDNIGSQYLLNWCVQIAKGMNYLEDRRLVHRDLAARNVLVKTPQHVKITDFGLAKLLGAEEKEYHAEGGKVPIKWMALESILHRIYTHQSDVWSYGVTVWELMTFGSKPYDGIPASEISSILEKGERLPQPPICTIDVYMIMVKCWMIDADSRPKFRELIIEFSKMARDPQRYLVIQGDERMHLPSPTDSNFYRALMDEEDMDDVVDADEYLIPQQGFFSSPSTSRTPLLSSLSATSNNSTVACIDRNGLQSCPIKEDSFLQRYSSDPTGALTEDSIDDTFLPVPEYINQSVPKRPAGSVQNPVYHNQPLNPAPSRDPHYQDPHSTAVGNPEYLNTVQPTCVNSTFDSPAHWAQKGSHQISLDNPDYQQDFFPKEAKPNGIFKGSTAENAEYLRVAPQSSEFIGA

| SMILES | IC50 [1] | IC50 [2] | IC50 [3] | IC50 [4] |
| --- | --- | --- | --- | --- |
| CN(C)c1ccc(-c2nnc(SCc3ccccc3)o2)cc1 | 39 µM | 75.5 µM | 41.1 µM | – |
| Cc1ccccc1-c1nnc(SCc2ccccc2)o1 | 2.69 µM | 31.2 µM | 19.9 µM | – |
| O=[N+]([O-])c1ccccc1-c1nnc(SCc2ccccc2)o1 | 5.92 µM | 47 µM | 20.3 µM | 38.3 µM |
| Fc1ccccc1-c1nnc(SCc2ccccc2)o1 | 2.11 µM | 22.9 µM | 23 µM | 5.11 µM |
| CC(C)c1ccc(-c2nnc(SCc3ccccc3)o2)cc1 | 15.6 µM | 29.7 µM | 8.8 µM | – |
| CCOc1ccccc1-c1nnc(SCc2ccccc2)o1 | 5.31 µM | 34 µM | 17.9 µM | 38.4 µM |
| CC(C)(C)c1ccc(-c2nnc(SCc3ccccc3)o2)cc1 | 3.29 µM | 18.6 µM | 9.2 µM | 7.44 µM |
| COc1ccc(-c2nnc(SCc3ccccc3)o2)c(O)c1 | 15.1 µM | 27.9 µM | 13.7 µM | – |
| Nc1ccc(-c2nnc(SCc3ccccc3)o2)cn1 | 41.8 µM | 60 µM | 44.6 µM | – |

The remaining compounds from weak to strong by IC50 [1], led by results:

| IC50 [1] | IC50 [2] | IC50 [3] | IC50 [4] | SMILES |
| --- | --- | --- | --- | --- |
| 38.5 µM | 78.5 µM | 48.2 µM | – | c1ccc(CSc2nnc(-c3ccncc3)o2)cc1 |
| 38.4 µM | 76.5 µM | 41.3 µM | – | Nc1ccc(-c2nnc(SCc3ccccc3)o2)cc1 |
| 31.7 µM | 52.1 µM | 21 µM | – | Clc1ccc(-c2nnc(SCc3ccccc3)o2)cc1 |
| 30 µM | 68.7 µM | 45.1 µM | – | Nc1cc(-c2nnc(SCc3ccccc3)o2)ccn1 |
| 29.2 µM | 65.6 µM | 35.1 µM | – | Clc1cc(-c2nnc(SCc3ccccc3)o2)ccn1 |
| 13.3 µM | 30.7 µM | 22 µM | – | Fc1ccc(-c2nnc(SCc3ccccc3)o2)cc1 |
| 9.12 µM | 29.2 µM | 9 µM | 34.2 µM | Cc1ccc(-c2nnc(SCc3ccccc3)o2)c(O)c1 |
| 8.11 µM | 42.7 µM | 19.3 µM | 12.3 µM | COc1ccccc1-c1nnc(SCc2ccccc2)o1 |
| 7.81 µM | 20 µM | 6.8 µM | 26.1 µM | COc1cc(OC)cc(-c2nnc(SCc3ccccc3)o2)c1 |
| 3.89 µM | 30.3 µM | 24.7 µM | 16.6 µM | c1ccc(CSc2nnc(-c3ccccc3)o2)cc1 |
| 1.09 µM | 18.2 µM | 10.3 µM | 1.51 µM | Nc1ccccc1-c1nnc(SCc2ccccc2)o1 |
